Measurements from different studies.
PIP4K2C: Phosphatidylinositol 5-phosphate 4-kinase type-2 gamma (PIP4K2C, Homo sapiens, UniProt Q8TBX8)
MAPK9: Mitogen-activated protein kinase 9 (MAPK9, Homo sapiens, UniProt P45984)

CC(C)C[C@H](NC(=O)[C@H](Cc1ccccc1)NC(=O)[C@H](Cc1ccc(O)cc1)NC(=O)CNC(=O)[C@H](CCCNC(=N)N)NC(=O)[C@H](CO)NC(=O)[C@H](CCC(N)=O)NC(=O)[C@H](CO)NC(=O)[C@H](C)NC(=O)[C@H](Cc1ccccc1)NC(=O)[C@@H]1CCCN1C(=O)[C@H](CO)NC(=O)[C@H](CCC(N)=O)NC(=O)[C@H](Cc1ccccc1)NC(=O)[C@H](CCC(=O)O)NC(=O)[C@H](CCC(=O)O)NC(=O)[C@H](CC(=O)O)NC(=O)[C@@H](NC(=O)[C@H](CCCNC(=N)N)NC(=O)[C@@H](N)Cc1ccccc1)C(C)C)C(=O)N[C@@H](Cc1ccccc1)C(=O)N[C@@H](CCCNC(=N)N)C(=O)N1CCC[C@H]1C(=O)N[C@@H](CCCNC(=N)N)C(=O)N[C@@H](CC(N)=O)C(N)=O  EC50 (Neuromedin-U receptor 1 (NMUR1, Homo sapiens, UniProt Q9HB89); inositol phosphate; agonist): 0.123 nM
Nc1ncc2c(n1)-c1c([nH]c3ccc(C#CC4CC4)cc13)CCCC2  Kd (PIP4K2C; binding; competition with immobilised ligand): 6400 nM
CN1CC(Oc2cnc(C#N)cc2-c2ccn3nc(NC(=O)C4CC4)cc3c2)C1  Ki (Tyrosine-protein kinase Lck (LCK, Homo sapiens, UniProt P06239); enzyme activity; inhibitor): 220 nM
Cc1cc2nc3c(=O)[nH]c(=O)nc-3n(C[C@H](O)[C@H](O)[C@H](O)COP(=O)(O)OP(=O)(O)OC[C@H]3O[C@@H](n4cnc5c(N)ncnc54)[C@H](O)[C@@H]3O)c2cc1C  Kd (RNA-binding protein Musashi homolog 2 (MSI2, Homo sapiens, UniProt Q96DH6); binding; lysate): 59 nM
COc1ccc2c(Oc3ccc4c(C(=O)Nc5ccccc5N)cccc4c3)ccnc2c1  IC50 (MAPK9; enzyme activity; inhibitor): > 500 nM
Cc1ncsc1-c1ccc([C@H](C)NC(=O)[C@@H]2C[C@@H](O)CN2C(=O)[C@@H](NC(=O)CCCCCC(=O)N2CCC3(CC2)CCN(c2cncc(Nc4ncc(Cl)c(-c5cccc(-c6ccccc6)c5)n4)c2)C3=O)C(C)(C)C)cc1  DC50 (PIP4K2C; protein level; degrader; western blot): 24 nM
Cc1cnc(-c2ccc(-c3ccc(NC(=O)Nc4c(F)cc(F)cc4F)cc3F)c3c2C(=O)NC3)[nH]1  Kd (Proto-oncogene tyrosine-protein kinase receptor Ret (RET, Homo sapiens, UniProt P07949); binding; competition with immobilised ligand): 9.4 nM
CC(C)(C)CC(C)(C)c1ccc(O)cc1  EC50 (Estrogen receptor beta (ESR2, Homo sapiens, UniProt Q92731); reporter gene; agonist; luciferase): 197 nM
COc1ccc(-c2nsc(NC(=O)[C@@H]3C[C@H]3C)c2C)cc1  EC50 (Metabotropic glutamate receptor 2 (GRM2, Homo sapiens, UniProt Q14416); calcium signal; agonist): > 25000 nM
CC1(C)[C@@H](O)CC[C@]2(C)[C@H]3C(=O)C=C4[C@@H]5C[C@@](C)(C(=O)O)CC[C@]5(C)CC[C@@]4(C)[C@]3(C)CC[C@@H]12  Kd (Peroxiredoxin-2 (PRDX2, Homo sapiens, UniProt P32119); binding; SPR): 30000 nM
C[S+](CC[C@H](N)C(=O)O)C[C@H]1O[C@@H](n2cnc3c(N)ncnc32)[C@H](O)[C@@H]1O (stereo partly drawn)  Kd (tRNA (guanine-N(1)-)-methyltransferase (trmD, Escherichia coli, UniProt P0A873); binding; fluorescence): 1400 nM
CCOc1cc(-c2nncn2C)ccc1Nc1ncc2cc(C)nc(NCC(C)(C)C)c2n1  Kd (MAPK9; binding; competition with immobilised ligand): 74 nM
